Measured values taken from ChEMBL document CHEMBL3407460, “Synthesis of novel thiazole-based 8,9-dihydro-7H-pyrimido[4,5-b][1,4]diazepines as potential antitumor and antifungal agents” (2015).

What was measured:
Type in all cases: functional
[1] = tested on: Candida albicans; experiment: Antifungal activity against Candida albicans ATCC 10231 assessed as growth inhibition at 250 ug/ml after 48 hrs by broth microdilution method; settings: ATCC 10231, 48 h
How it was run: (§1)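 CLSI M27-A3 broth microdilution in RPMI-1640. Compound stocks were made in DMSO (final at most 1%) and tested at final levels of 250 to 0.98. Inoculum was 1–5 × 10^3 CFU/mL, incubated 48 h at 30 °C in a moist, dark chamber. Growth and sterility control wells were included.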

[2] = tested on: Candida albicans; experiment: Antifungal activity against Candida albicans ATCC 10231 assessed as growth inhibition at 125 ug/ml after 48 hrs by broth microdilution method; settings: ATCC 10231, 48 h; how it was run: as §1
[3] = tested on: Candida albicans; experiment: Antifungal activity against Candida albicans ATCC 10231 assessed as growth inhibition at 62.5 ug/ml after 48 hrs by broth microdilution method; settings: ATCC 10231, 48 h; how it was run: as §1
[4] = tested on: Candida albicans; experiment: Antifungal activity against Candida albicans ATCC 10231 assessed as growth inhibition at 31.25 ug/ml after 48 hrs by broth microdilution method; settings: ATCC 10231, 48 h; how it was run: as §1
[5] = tested on: Candida albicans; experiment: Antifungal activity against Candida albicans ATCC 10231 assessed as growth inhibition at 15.62 ug/ml after 48 hrs by broth microdilution method; settings: ATCC 10231, 48 h; how it was run: as §1
[6] = tested on: Candida albicans; experiment: Antifungal activity against Candida albicans ATCC 10231 assessed as growth inhibition at 7.81 ug/ml after 48 hrs by broth microdilution method; settings: ATCC 10231, 48 h; how it was run: as §1
[7] = tested on: Candida albicans; experiment: Antifungal activity against Candida albicans ATCC 10231 assessed as growth inhibition at 3.9 ug/ml after 48 hrs by broth microdilution method; settings: ATCC 10231, 48 h; how it was run: as §1
[8] = tested on: Cryptococcus neoformans; experiment: Antifungal activity against Cryptococcus neoformans ATCC 32264 assessed as growth inhibition at 250 ug/ml after 48 hrs by broth microdilution method; settings: ATCC 32264, 48 h; how it was run: as §1
[9] = tested on: Cryptococcus neoformans; experiment: Antifungal activity against Cryptococcus neoformans ATCC 32264 assessed as growth inhibition at 125 ug/ml after 48 hrs by broth microdilution method; settings: ATCC 32264, 48 h; how it was run: as §1
[10] = tested on: Cryptococcus neoformans; experiment: Antifungal activity against Cryptococcus neoformans ATCC 32264 assessed as growth inhibition at 62.5 ug/ml after 48 hrs by broth microdilution method; settings: ATCC 32264, 48 h; how it was run: as §1
[11] = tested on: Cryptococcus neoformans; experiment: Antifungal activity against Cryptococcus neoformans ATCC 32264 assessed as growth inhibition at 31.25 ug/ml after 48 hrs by broth microdilution method; settings: ATCC 32264, 48 h; how it was run: as §1
[12] = tested on: Cryptococcus neoformans; experiment: Antifungal activity against Cryptococcus neoformans ATCC 32264 assessed as growth inhibition at 15.62 ug/ml after 48 hrs by broth microdilution method; settings: ATCC 32264, 48 h; how it was run: as §1
[13] = tested on: Cryptococcus neoformans; experiment: Antifungal activity against Cryptococcus neoformans ATCC 32264 assessed as growth inhibition at 7.81 ug/ml after 48 hrs by broth microdilution method; settings: ATCC 32264, 48 h; how it was run: as §1
[14] = tested on: Cryptococcus neoformans; experiment: Antifungal activity against Cryptococcus neoformans ATCC 32264 assessed as growth inhibition at 3.9 ug/ml after 48 hrs by broth microdilution method; settings: ATCC 32264, 48 h; how it was run: as §1

SMILES | inhibition at 250 µg/mL [1] | inhibition at 125 µg/mL [2] | inhibition at 62.5 µg/mL [3] | inhibition at 31.25 µg/mL [4] | inhibition at 15.62 µg/mL [5] | inhibition at 7.81 µg/mL [6] | inhibition at 3.9 µg/mL [7] | inhibition at 250 µg/mL [8] | inhibition at 125 µg/mL [9] | inhibition at 62.5 µg/mL [10] | inhibition at 31.25 µg/mL [11] | inhibition at 15.62 µg/mL [12] | inhibition at 7.81 µg/mL [13] | inhibition at 3.9 µg/mL [14]
Cc1ccc(C2=Nc3c(N)nc(N)nc3NC(c3sc(Cl)nc3Cl)C2)cc1 (stereo not drawn) | 55.5% | 21.3% | 13.5% | 8.7% | 1.41% | 0% | 0% | 59.1% | 18.3% | 9.2% | 6.47% | 4.57% | 0.93% | 0%
COc1cc(C2=Nc3c(N)nc(N)nc3NC(c3sc(Cl)nc3Cl)C2)cc(OC)c1OC (stereo not drawn) | 15% | 10.5% | 7.26% | 9.84% | 0% | 0% | 0% | 77.5% | 27.2% | 9.28% | 7.09% | 5.52% | 2.99% | 1.65%
